G6PDH counter = L. mesenteroides G6PDH inhibition counter-screen; Purified L. mesenteroides G6PDH, diaphorase/resazurin coupled fluorescence, 45 min; inhibition, % at 5 µM; 0.12% of 200,000 active; AID 1020; in the data active = inhibition above about 50%
Diaph act CS = counter-screen for diaphorase-based assays: diaphorase activators and chemical reducers | Diaphorase/resazurin coupled assay, resorufin fluorescence, 16 min; stronger effect = higher value; 1 = vehicle wells, 0 = NADH-free wells | activation factor at 20 µM | 0.005% of 190,000 active | AID 1229;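 active = diaphorase activity raised at least twofold by the compound at 20 µM; inactive = activation factor below 2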
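Material: Clostridium kluyveri diaphorase, purified enzyme; Quantity: enzyme 0.07 U/mL final; Medium: HEPES pH 7.4 buffer with MgCl2 and Tween 20; Dosing: single compound dose of 20 µM, 1% DMSO final; Schedule: 16 min reaction at room temperature; Measured by: red resorufin fluorescence at 544/590 nm excitation/emission.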
PMI act satM6P = PMI (human) activation, high substrate; AID 1216; coupled PMI enzyme assay, resazurin fluorescence, 20 min; stronger effect = higher value; 1 = untreated enzyme, 0 = substrate-free blank; P34949; 0.34% of 190,000 active; activation factor at 20 µM;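 active = activation factor of 2 or more at 20 µM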
Target sequence (P34949 whole entry, looked up): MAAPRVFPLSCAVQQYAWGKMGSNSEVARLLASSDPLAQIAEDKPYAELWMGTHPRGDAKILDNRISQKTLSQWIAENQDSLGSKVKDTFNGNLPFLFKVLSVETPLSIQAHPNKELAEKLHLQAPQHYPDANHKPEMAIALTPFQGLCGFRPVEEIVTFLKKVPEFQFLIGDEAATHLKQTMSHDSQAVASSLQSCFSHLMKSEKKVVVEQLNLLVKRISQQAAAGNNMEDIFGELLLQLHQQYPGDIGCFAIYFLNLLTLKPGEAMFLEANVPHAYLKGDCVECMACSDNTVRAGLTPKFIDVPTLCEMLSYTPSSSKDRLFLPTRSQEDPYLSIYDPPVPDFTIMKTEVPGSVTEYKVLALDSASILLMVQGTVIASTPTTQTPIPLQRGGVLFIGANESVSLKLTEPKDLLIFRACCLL
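assay system = human phosphomannose isomerase with PGI, G6PDH, diaphorase coupling enzymes | quantity = 15 ng/mL PMI | incubation = enzyme reaction with compound 20 min at room temperature | medium = HEPES pH 7.4 buffer with MgCl2 and Tween-20 | compound dosing = one concentration, 20 µM, in 1% DMSO | measured by = Diaphorase-driven resazurin-to-resorufin fluorescence, excitation 544, emission 590 nm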
Diaph inh CS = counter-screen for diaphorase-based assays: diaphorase inhibitors and chemical oxidizers; 0.69% of 190,000 active; diaphorase resazurin-to-resorufin fluorescence, NADH, 16 min; bacterial (C. kluyveri) enzyme, not human; inhibition, % at 20 µM;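 active = primary screen inhibition at 20 µM above a set limit, cut at about 50% in these data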;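 also: plate controls were DMSO with full reaction for no effect and wells lacking NADH for full effect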
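Assay system: diaphorase enzyme from Clostridium kluyveri; Input: enzyme working solution with 0.14 U/mL diaphorase; Timing: 16 min at room temperature; Technique: resorufin fluorescence, excitation 544 nm, emission 590 nm; Benchmarks: positive control minus NADH, DMSO neutral control.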
DTT redox prof = compounds producing H2O2 with reducing agent – biochemical, NIH compound library profiling, artefact control for MLSCN library redox annotation, primary screen; activation, % at 10 µM; DTT-dependent redox cycling H2O2, phenol red/HRP absorbance; 100% = 100 µM peroxide control, 0% = buffer; 0.03% of 200,000 active; AID 878;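 active = activation of at least 50% relative to the plate's high and low controls in the primary single-dose screen; inactive = activation below 50%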;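 also: compound incubated with DTT at 0.8 mM final as the reducing agent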
PMI activator = phosphomannose isomerase (human) activation; P34949; purified human PMI, coupled resazurin fluorescence, 20 min; stronger effect = higher value; 1 = vehicle control, 0 substrate-free wells; activation factor at 20 µM; 0.005% of 190,000 active; AID 1214;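 active = activation factor of 2 or more at 20 µM, relative to plate controls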
* = called active by the depositor; . = no result given. Hits are enriched below; roughly 1.1% of the tested compounds scored in any of these assays.

SMILES | G6PDH counter | Diaph act CS | PMI act satM6P | Diaph inh CS | DTT redox prof | PMI activator
CCCN1CCC(=NNc2ccc(C(=O)O)cc2)CC1 | 6.5 | 1.1 | 3* | -7.8 | -0.2 | 1.8
CCC(=O)N(C1=C(NC(C)C)C(=O)c2ccccc2C1=O)C(C)C | 55.2* | 0.8 | 0.4 | 19.0 | -1.2 | 0.9
CCC(C)(C)NC(=O)C(c1cccnc1)N(C(=O)c1csnn1)c1ccccc1 (configuration not stated) | 16.5 | 1.1 | 0.9 | -5.6 | 0.2 | 1
COc1ccc(CN2CCNC(=O)C2CC(=O)N2CCCCO2)cc1OC (configuration not stated) | 4.3 | 0.9 | 0.5 | 12.9 | -0.9 | 0.8
CCC1=NN2C(=N)/C(=C/c3c(C)nn(-c4ccccc4)c3Cl)C(=O)N=C2S1 | -5.2 | 0.9 | 1 | 6.5 | 0.0 | 1.1
CSCCC1Nc2ccc(S(=O)(=O)N3CCOCC3)cc2NC1=O (configuration not stated) | 2.4 | 0.9 | 2.6* | 7.6 | -0.4 | 1.9
Oc1ccc(/C=N/Nc2ccc3ccccc3c2)c(O)c1 | 14.2 | 0.7 | 1.9 | 33.2 | 0.1 | 1.4
O=C1C(Cl)=C(N2CCCCC2)C(=O)C(Cl)=C1c1cnc(N2CCCCC2)s1 | 33.9 | 0.4 | 1.3 | 61.7* | 1.1 | 1.5
O=C(CSc1n[nH]c(-c2ccccc2)n1)Nc1ncc(Br)cc1Br | 1.1 | 0.4 | 0.9 | 59.0* | -3.8 | 0.9
Cc1cc(C(=O)N2CCCC(C(=O)c3ccc4ccccc4c3)C2)n(C)n1 (configuration not stated) | 11.1 | 0.9 | 0.8 | 11.1 | -0.2 | 0.9
c1ccc2[nH]c3cc4ncnc4cc3nc2c1 | 30.9 | 0.4 | 1.2 | 55.4* | 0.0 | 1.5
CCOc1ccc(N2C(=O)CC(N(Cc3ccco3)C(C)=O)C2=O)cc1 (configuration not stated) | -1.2 | 1.1 | 1.1 | -11.5 | -0.6 | 1
COC(=O)C1=NN(N=O)C2(CC(=O)N(c3cc(C)cc(C)c3)C2=O)C1 (configuration not stated) | 16.1 | 0.9 | 2* | 14.8 | 0.1 | 1.5
c1csc(COc2ccccc2CNC2CCCCC2)c1 | -21.2 | 0.9 | 0.9 | 11.5 | -0.3 | 1
Cc1cc(C)c[n+](CC(=O)c2ccc(NC(=O)c3ccccc3)cc2)c1 | 17.3 | 0.3 | 1.1 | 70.7* | -0.1 | 1.2
O=C(NCCCO)Nc1ccc2nc(-c3ccco3)c(-c3ccco3)nc2c1 | 29.3 | 0.4 | 1.3 | 60.1* | 1.1 | 1.1
O=C1CCC2(CC1)NC(=O)N(c1ccccc1)N2 | 3.2 | 0.8 | 2.6* | 17.0 | -0.7 | 1.7
O=C(CN1CCN(CC(=O)Nc2ccccc2Cl)CC1)Nc1ccc2c(c1)OCCO2 | 8.8 | 0.8 | 2* | 15.3 | -1.1 | 1.4
CC12CCC(C(=O)N(CSC(=S)N/N=C\c3ccccc3O)C1=O)C2(C)C (configuration not stated) | 5.1 | 0.4 | 1.1 | 56.7* | 1.0 | 0.8
CS/C(=N\S(=O)(=O)c1ccccc1)c1ccccc1 | 2.2 | 1 | 2* | -2.1 | 0.8 | 1.7
COc1cc2cccc(OC)c(=O)c2c(O)c1OC | 7.1 | 0.9 | 1 | 13.9 | -0.3 | 0.9
CC(=O)/C(=N/Nc1cccc(Cl)c1)N1CCOCC1 | 1.4 | 0.9 | 2* | 13.1 | -0.4 | 1.6
Cc1ccc(N=Cc2c(O)ccc3ccccc23)cc1F | 45.1 | 0.8 | 0.5 | 18.2 | 0.1 | 0.7
CCOC(=O)c1c(C)c(/C=N/Nc2ccccc2)n(C)c1C | -4.7 | 0.9 | 2.5* | 13.0 | -0.9 | 1.7
CCc1ccc2ncc(S(=O)(=O)c3ccc(C)c(C)c3)c(N3CCCC3)c2c1 | -3.1 | 0.7 | 0.8 | 31.8 | 1.1 | 0.8
SMILES | G6PDH counter | Diaph act CS | PMI act satM6P | Diaph inh CS | DTT redox prof | PMI activator
Cc1ccc(C(=O)ONc2ccc(N=NC(=O)c3ccccc3O)cc2)cc1 | 4.3 | 0.5 | 1.1 | 54.2* | -0.1 | 1
O=[N+]([O-])c1cc(CN2CCOCC2)c2cccnc2c1O | 54.7* | 0.5 | 0.6 | 45.4 | -1.4 | 0.9
Cn1c2ccccc2c(=O)n2c(=O)c3ccccc3cc12 | 50.7* | 0.8 | 0.5 | 15.7 | -0.2 | 0.9
Cc1oc(-c2ccc(F)cc2)cc1-c1nn2c(-c3ccco3)nnc2s1 | . | . | . | . | 3.6 | .
Cc1ccc(C(=O)NC(=S)NNC(=O)CC#N)cc1 | 8.8 | 0.4 | 1 | 57.4* | -0.3 | 0.9
O=C(NCC1CCCO1)c1cn(-c2ccccc2)nc1-c1ccccc1 (configuration not stated) | 6.6 | 0.4 | 0.9 | 58.3* | 0.4 | 0.9
O=C(O)c1ccc2c(c1)C(=O)N(c1ccccc1-c1ccccc1)C2=O | 9.2 | 1.2 | 1.1 | -16.2 | 0.1 | 1.2
O=C(/C=C1\NCC2c3ccccc3CCN2C1=O)c1ccccc1 (configuration not stated) | -3.2 | 1.1 | 2.6* | -6.3 | -3.8 | 1.7
COc1cc(CN2CCN(Cc3ccc(C)cc3)C(CCO)C2)cc(OC)c1O (configuration not stated) | 58.4* | 0.6 | 0.4 | 38.0 | 2.5 | 0.7
CCn1c(C)nc2cc(C(=O)N/N=C/c3ccccc3)ccc21 | -0.9 | 1.1 | 1.1 | -7.8 | 0.1 | 1.1
Cc1cc2oc(=O)cc(CN3CCOCC3)c2cc1C | -3.6 | 0.9 | 1 | 6.4 | 0.3 | 1
O=C(CN1CCN(C/C=C/c2ccccc2)CC1)Nc1cc([N+](=O)[O-])ccc1Cl | -3.3 | 0.8 | 1.1 | 15.7 | . | 1.1
O=C(O)c1ccc(NS(=O)(=O)c2ccc3c(c2)C(=O)c2ccccc2C3=O)cc1 | 42.8 | 0.7 | 1 | 26.5 | -1.4 | 1.3
O=C(O)Cc1ccc(C(=O)c2ccccc2)s1 | 2.8 | 0.9 | 1.2 | 9.4 | -3.1 | 1.1
CCOc1ccc(-n2c(=O)[nH]cc(C(=O)Nc3ccc(OC)c(OC)c3)c2=O)cc1 | 13.8 | 0.8 | 0.9 | 24.7 | -0.3 | 1
Cc1cc(O)c(C=Nc2cccc(Cl)c2)c(=O)o1 | -6.8 | 0.9 | 1.2 | 11.7 | -1.0 | 1.1
O=C(NC1CCS(=O)(=O)C1)/C(=C\c1ccc(F)cc1)NC(=O)c1ccccc1 (configuration not stated) | 3.2 | 1 | 1 | 3.5 | 0.8 | 1.1
O=C(CSc1nc2ccccc2s1)Nc1cc(S(=O)(=O)N2CCOCC2)ccc1Cl | -15.7 | 0.8 | 1.6 | 24.9 | 0.1 | 1.2
Cc1cc(C(=O)OCC(=O)NC2CCCCC2)c(C)o1 | 2.1 | 1 | 1.1 | 2.9 | 50.8* | 1.1
Cn1c(=O)n(C)c2cc(S(=O)(=O)N3CCOCC3)ccc21 | -7.4 | 0.9 | 1 | 7.4 | 1.0 | 0.9
Cc1noc(NS(=O)(=O)c2ccc(NC(=O)C34CC5CC(C3)CC(n3cnc(Br)n3)(C5)C4)cc2)c1C | -0.7 | 0.8 | 0.9 | 21.1 | 0.5 | 1
O=C1c2cccc3c(N4CCCCC4)ccc(c23)C(=O)N1c1ccccc1O | 8.6 | 0.4 | 0.9 | 61.3* | -1.4 | 0.9

Assay outcomes: PubChem BioAssay, several laboratories
